The test system of test [1] is L1210. In words: Antitumor activity against mouse L1210 cells allografted in BDF1 mouse assessed as survival at 200 mg/kg, ip administered as single dose measured on day 30 relative to vehicle-treated control. It is filed as functional, organism-based. More on the design: dose 200 mg/kg. An outline of the steps:
(§1)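 Leukemic L1210 cells were introduced into mice. Each compound was then given as a single intraperitoneal injection 24 h later. Activity is expressed as % increase in life span (ILS), with the count of 30-day survivors per group. Doses tested were 100, 200, 500 and 1000 mg/kg.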

The next test has as its system Herpesviridae sp. Put plainly: Antiviral activity against Herpes Simplex virus HF infected in African green monkey BGM cells assessed as plaque reduction measured on day 5 by disk diffusion assay. The test is classed as functional. As to conditions: 120 h, read-out: ED50 (the source's name). In general terms: In agar diffusion tests the substance spreads into inoculated agar from a disc or well.

The subject of test [2] is L1210. Put plainly: Antitumor activity against mouse L1210 cells allografted in BDF1 mouse assessed as increase in life span at 1000 mg/kg, ip administered as single dose relative to vehicle-treated control. As to conditions: route intraperitoneal. The test is classed as functional. The gist of the method:
(§2)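 Single intraperitoneal injection given 24 h after the leukemic cells were introduced, at 100, 200, 500 or 1000 mg/kg. Read-out is % increase in life span (ILS), with the count of 30-day survivors per group recorded (group sizes 7–8 mice).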

Test [3] deals with L1210. Put plainly: Antitumor activity against mouse L1210 cells allografted in BDF1 mouse assessed as increase in life span at 100 mg/kg, ip administered as single dose relative to vehicle-treated control. As to conditions: route intraperitoneal. The test is classed as functional. An outline of the steps:
as §2

Test [4] has as its system L1210. In words: Antitumor activity against mouse L1210 cells allografted in BDF1 mouse assessed as survival at 100 mg/kg, ip administered as single dose measured on day 30 relative to vehicle-treated control. The test is classed as functional, organism-based. More on the design: dose 100 mg/kg. The gist of the method:
as §1

The subject of the next test is HeLa. In words: Cytotoxicity against human HeLa cells after 48 hrs by Coulter counter analysis. It is filed as functional. The following applies: read-out: ED50 (the source's name).
The subject of test [5] is L1210. Put plainly: Antitumor activity against mouse L1210 cells allografted in BDF1 mouse assessed as survival at 1000 mg/kg, ip administered as single dose measured on day 30 relative to vehicle-treated control. It is filed as functional, organism-based. More on the design: dose 1000 mg/kg. An outline of the steps: as §1
The test system of the next test is Vaccinia virus. In words: Antiviral activity against Vaccinia virus IHD infected in African green monkey BGM cells assessed as plaque reduction measured on day 5 by disk diffusion assay. It is filed as functional. As to conditions: Orthopoxvirus vaccinia, 120 h, read-out: ED50 (the source's name).
In test [6] the test system is L1210. In words: Antitumor activity against mouse L1210 cells allografted in BDF1 mouse assessed as increase in life span at 200 mg/kg, ip administered as single dose relative to vehicle-treated control. The following applies: route intraperitoneal. The test is classed as functional. An outline of the steps: as §2
Test [7] concerns L1210. In words: Antitumor activity against mouse L1210 cells allografted in BDF1 mouse assessed as increase in life span at 500 mg/kg, ip administered as single dose relative to vehicle-treated control. The following applies: route intraperitoneal. The test is classed as functional. An outline of the steps: as §2

Molecules are shown by their SMILES. Values after ≈ are worked out from the molar mass of the structure shown. Active and inactive are the calls of the source. No cut-off for these calls is given here. Bounds are passed on as bounds.

The record followed here is ChEMBL document CHEMBL3272036, “Reactions of 2-acyloxyisobutyryl halides with nucleosides. Synthesis and biological evaluation of some 3"-acyl and 3',5'-diacyl derivatives of 1-beta-D-arabinofuranosylcytosine” (J Med Chem, 1976).

As for `CCCCCCCCCCCCCCCCCCCCCC(=O)OC[C@H]1O[C@@H](n2ccc(N)nc2=O)[C@@H](O)[C@@H]1OC(=O)CCCCCCCCCCCCCCCCCCCCC`, the result with L1210 [1], in the test with L1210 [4] and with L1210 [5] was inactive. The EC50 in the test on Herpesviridae sp. was more than 30000 nM; with HeLa, more than 10 µg/mL; with Vaccinia virus, more than 30000 nM. Besides, the ILS at 1000 mg/kg with L1210 [2] came out at 113%. In the test on L1210 [3], the ILS at 100 mg/kg is 10%. Also, the ILS at 200 mg/kg in the test on L1210 [6] came to 27%.

As for `CCCCCCCC(=O)OC[C@H]1O[C@@H](n2ccc(N)nc2=O)[C@@H](O)[C@@H]1OC(=O)CCCCCCC.Cl`, the result with L1210 [1], in the test with L1210 [4] and in the test with L1210 [5] was inactive. Further, the EC50 in the test on Herpesviridae sp. was determined as 2600 nM; in the test with HeLa, 0.13 µg/mL; in the test with Vaccinia virus, 220 nM. In addition, the ILS at 1000 mg/kg in the test on L1210 [2] is 46%. Moreover, in the test on L1210 [3], the ILS at 100 mg/kg is -28%. For the same molecule, in the test on L1210 [6], the ILS at 200 mg/kg was 20%.

For `C=CCCCCCCCC(=O)OC[C@H]1O[C@@H](n2ccc(N)nc2=O)[C@@H](O)[C@@H]1OC(=O)CCCCCCCC=C.Cl`, the EC50 in the test on HeLa is 0.1 µg/mL.

As for `CCCCCCCCCCCC(=O)OC[C@H]1O[C@@H](n2ccc(N)nc2=O)[C@@H](O)[C@@H]1OC(=O)CCCCCCCCCCC`, in the test with L1210 [1], the result was Active. Moreover, the EC50 was 7200 nM in the test with Herpesviridae sp., 0.5 µg/mL (≈ 0.823 µM) with HeLa and 2050 nM in the test with Vaccinia virus. Besides, the ILS at 1000 mg/kg with L1210 [2] is more than 260%. The ILS at 200 mg/kg with L1210 [6] is more than 285%.

`C=CCCCCCCCCC(=O)O[C@H]1[C@H](O)[C@H](n2ccc(N)nc2=O)O[C@@H]1CO`: the result with L1210 [1] was inactive. For the same molecule, the EC50 is 440 nM with Herpesviridae sp., 0.05 µg/mL (≈ 0.122 µM) in the test on HeLa and 110 nM with Vaccinia virus. Also, the ILS at 1000 mg/kg in the test on L1210 [2] is more than 52%. Besides, the ILS at 500 mg/kg in the test with L1210 [7] was more than 191%. For the same molecule, the ILS at 200 mg/kg with L1210 [6] amounted to 49%.

Regarding `CC(=O)OC[C@H]1O[C@@H](n2ccc(N)nc2=O)[C@@H](O)[C@@H]1OC(C)=O.Cl`, the outcome in the test with L1210 [1] was inactive. Further, the results for the EC50 with Herpesviridae sp., in the test on HeLa and in the test with Vaccinia virus were 16000 nM, 0.06 µg/mL and 3200 nM, respectively. Further, the ILS at 200 mg/kg in the test on L1210 [6] came to 10%.

On to `CCCCCCCCC(=O)OC[C@H]1O[C@@H](n2ccc(N)nc2=O)[C@@H](O)[C@@H]1OC(=O)CCCCCCCC.Cl`, for which the outcome in the test on L1210 [1] was inactive. Also, the results for the EC50 in the test with Herpesviridae sp., in the test on HeLa and in the test with Vaccinia virus were 520 nM, 0.08 µg/mL and 190 nM, respectively. Moreover, in the test with L1210 [6], the ILS at 200 mg/kg came to 71%.

`CCCC(=O)OC[C@H]1O[C@@H](n2ccc(N)nc2=O)[C@@H](O)[C@@H]1OC(=O)CCC`: the result in the test with L1210 [1] and in the test on L1210 [4] was inactive. Also, the EC50 turned out to be 5200 nM with Herpesviridae sp., 0.11 µg/mL (≈ 0.287 µM) in the test with HeLa and 1150 nM in the test with Vaccinia virus. Besides, the ILS at 100 mg/kg with L1210 [3] was 14%. In addition, the ILS at 200 mg/kg in the test with L1210 [6] came to 8%.

Take `CCCCCC(=O)OC[C@H]1O[C@@H](n2ccc(N)nc2=O)[C@@H](O)[C@@H]1OC(=O)CCCCC`: the outcome with L1210 [1] and in the test with L1210 [4] was inactive. For the same molecule, the EC50 was determined as 900 nM in the test with Herpesviridae sp., 0.07 µg/mL (≈ 0.159 µM) with HeLa and 220 nM in the test on Vaccinia virus. The ILS at 100 mg/kg in the test with L1210 [3] is 4%. Further, the ILS at 200 mg/kg in the test with L1210 [6] is 11%.

Consider `CCCCCCCCCC(=O)OC[C@H]1O[C@@H](n2ccc(N)nc2=O)[C@@H](O)[C@@H]1OC(=O)CCCCCCCCC`, for which the EC50 in the test with Herpesviridae sp. was found to be 780 nM; in the test with HeLa it was 0.11 µg/mL (≈ 0.199 µM); in the test on Vaccinia virus, 350 nM. In addition, the ILS at 1000 mg/kg in the test on L1210 [2] was -4%. Moreover, the ILS at 500 mg/kg in the test on L1210 [7] is more than 205%. Further, the result in the test on L1210 [5] was inactive. Also, the ILS at 200 mg/kg in the test with L1210 [6] is more than 214%.

For `CCCCCCCC/C=C/CCCCCCCC(=O)O[C@H]1[C@H](O)[C@H](n2ccc(N)nc2=O)O[C@@H]1CO`, the values for the EC50 with Herpesviridae sp., with HeLa and with Vaccinia virus were 1500 nM, 0.05 µg/mL (≈ 0.0985 µM) and 940 nM, respectively. Also, in the test on L1210 [3], the ILS at 100 mg/kg is more than 246%. Further, the ILS at 200 mg/kg in the test on L1210 [6] is more than 258%.

In the case of `Cl.Nc1ccn([C@@H]2O[C@H](COC(=O)Cc3ccccc3)[C@@H](OC(=O)Cc3ccccc3)[C@@H]2O)c(=O)n1`, in the test with L1210 [1], the outcome was inactive. Also, the EC50 with Herpesviridae sp. is 1300 nM; in the test with HeLa it was 0.13 µg/mL; in the test with Vaccinia virus it was 2300 nM. Also, the ILS at 200 mg/kg in the test on L1210 [6] is 29%.
